Laboratory results published in ChEMBL document CHEMBL4680311, “Synthesis, characterization, in vitro SAR study, and preliminary in vivo toxicity evaluation of naphthylmethyl substituted bis-imidazolium salts” (Bioorg Med Chem, 2021).

Tests used:
EKVX [1] = test: Growth inhibition of human EKVX cells incubated for 48 hrs by sulforhodamine B assay; format: functional
Method in brief: (§1)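 NCI DTP NCI-60 five-dose screen, same procedure as the one-dose assay: 24 h preincubation, then 48 h exposure. Five tenfold-spaced concentrations were used, from 100 μM to 10 nM or from 25 μM to 2.5 nM depending on compound. GI50, TGI and LC50 were read from growth-percentage curves relative to control cells.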

NCI-H1975 = test: Cytotoxicity against human NCI-H1975 cells assessed as cell growth inhibition measured after 72 hrs by MTT assay; format: functional, cell-based; conditions: NCI-H1975, 72 h
Method in brief: (§2)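 Cells kept in RPMI 1640 with 10% FBS at 37 °C, 5% CO₂, passaged every 2–3 days; grown to confluence, seeded at 5,000–7,000 cells/well depending on line, incubated 24 h. Compounds dissolved in 1% DMSO, diluted in medium to 1, 4, 16, 32 μM (6 replicates each), 72 h exposure. MTT 3–4 h, medium aspirated, DMSO added, 15 min, OD 540 nm; IC50 relative to untreated cells.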

A549 [2] = test: Cytotoxicity against human A549 cells assessed as cell growth inhibition measured after 72 hrs by MTT assay; format: functional, cell-based; conditions: A549, 72 h; method in brief: as §2
NCI-H23 [3] = test: Antiproliferative activity against human NCI-H23 cells assessed as cell growth at 10 uM incubated for 48 hrs by sulforhodamine B assay relative to control; format: functional; conditions: read-out: Activity
Method in brief: (§3)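 NCI DTP NCI-60 one-dose screen on the NSCLC panel. Cells were seeded at densities set by doubling rate and incubated 24 h. They were then exposed to a single 10 μM dose for 48 h. Each value is a growth percentage relative to the initial cell population: positive means net growth, negative means net cell kill.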

NCI-H322M [4] = test: Antiproliferative activity against human NCI-H322M cells assessed as cell growth at 10 uM incubated for 48 hrs by sulforhodamine B assay relative to control; format: functional; conditions: read-out: Activity; method in brief: as §3
NCI-H23 [5] = test: Growth inhibition of human NCI-H23 cells incubated for 48 hrs by sulforhodamine B assay; format: functional; method in brief: as §1
HOP-92 [6] = test: Growth inhibition of human HOP-92 cells incubated for 48 hrs by sulforhodamine B assay; format: functional; method in brief: as §1
A549 [7] = test: Antiproliferative activity against human A549/ATCC cells assessed as cell growth at 10 uM incubated for 48 hrs by sulforhodamine B assay relative to control; format: functional; conditions: read-out: Activity; method in brief: as §3
NCI-H522 [8] = test: Growth inhibition of human NCI-H522 cells incubated for 48 hrs by sulforhodamine B assay; format: functional; conditions: for CC50: read-out: LC50 (the source's name); method in brief: as §1
NCI-H226 [9] = test: Antiproliferative activity against human NCI-H226 cells assessed as cell growth at 10 uM incubated for 48 hrs by sulforhodamine B assay relative to control; format: functional; conditions: read-out: Activity; method in brief: as §3
NCI-H460 [10] = test: Growth inhibition of human NCI-H460 cells incubated for 48 hrs by sulforhodamine B assay; format: functional; method in brief: as §1
HCC827 = test: Cytotoxicity against human HCC827 cells assessed as cell growth inhibition measured after 72 hrs by MTT assay; format: functional, cell-based; conditions: HCC827, 72 h; method in brief: as §2
HOP-62 [11] = test: Antiproliferative activity against human HOP-62 cells assessed as cell growth at 10 uM incubated for 48 hrs by sulforhodamine B assay relative to control; format: functional; conditions: read-out: Activity; method in brief: as §3
EKVX [12] = test: Antiproliferative activity against human EKVX cells assessed as cell growth at 10 uM incubated for 48 hrs by sulforhodamine B assay relative to control; format: functional; conditions: read-out: Activity; method in brief: as §3
NCI-H322M [13] = test: Growth inhibition of human NCI-H322M cells incubated for 48 hrs by sulforhodamine B assay; format: functional; method in brief: as §1
A549 [14] = test: Growth inhibition of human A549/ATCC cells incubated for 48 hrs by sulforhodamine B assay; format: functional; conditions: for CC50: read-out: LC50 (the source's name); method in brief: as §1
HOP-92 [15] = test: Antiproliferative activity against human HOP-92 cells assessed as cell growth at 10 uM incubated for 48 hrs by sulforhodamine B assay relative to control; format: functional; conditions: read-out: Activity; method in brief: as §3
NCI-H226 [16] = test: Growth inhibition of human NCI-H226 cells incubated for 48 hrs by sulforhodamine B assay; format: functional; method in brief: as §1
HOP-62 [17] = test: Growth inhibition of human HOP-62 cells incubated for 48 hrs by sulforhodamine B assay; format: functional; method in brief: as §1
NCI-H460 [18] = test: Cytotoxicity against human NCI-H460 cells assessed as cell growth inhibition measured after 72 hrs by MTT assay; format: functional, cell-based; conditions: NCI-H460, 72 h; method in brief: as §2
NCI-H460 [19] = test: Antiproliferative activity against human NCI-H460 cells assessed as cell growth at 10 uM incubated for 48 hrs by sulforhodamine B assay relative to control; format: functional; conditions: read-out: Activity; method in brief: as §3
NCI-H522 [20] = test: Antiproliferative activity against human NCI-H522 cells assessed as cell growth at 10 uM incubated for 48 hrs by sulforhodamine B assay relative to control; format: functional; conditions: read-out: Activity; method in brief: as §3
[21] = Toxicity in C57BL/6 mouse assessed as body weight loss at 20 mg/kg, ip administered on day 0, 7, 14 and 29 relative to control; format: organism-based; conditions: in vivo, 96 h, time 4 day
Method in brief: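 Male C57BL/6 mice, 8 weeks old, acclimated 5 days, 12 h light/dark, 3 per cage, n = 3. Mice got 100 μL of 4 mg/mL drug in 20% 2-HPβCD in sterile PBS, about 20 mg/kg assuming 20 g, IP on days 0, 7, 14 and 29 (1 h before sacrifice). Vehicle mice were dosed IP on days 0, 7, 14, 21, 25 and 29. Weight and behaviour were checked daily; sacrifice was on day 29.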

[22] = Toxicity in C57BL/6 mouse assessed as body weight loss measured on day 6 at 20 mg/kg, ip administered on day 0, 7, 14 and 29; conditions: in vivo
[23] = Toxicity in C57BL/6 mouse assessed as body weight loss recovery measured after second and third injection at 20 mg/kg, ip administered on day 0, 7, 14 and 29 relative to control; format: organism-based; conditions: in vivo, 96 h, time 4 day
Method in brief: (§4)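 Male C57BL/6 mice, eight weeks old, acclimated 5 days, 3 per cage, 12 h light/dark, food and water ad libitum. IP injection of 100 μL of a 4 mg/mL solution in 20% 2-HPβCD sterile PBS (~20 mg/kg assuming 20 g mouse) on days 0, 7, 14, 29. Vehicle mice got 2-HPβCD on days 0, 7, 14, 21, 25, 29. Weighed and observed daily; sacrificed day 29.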

[24] = Toxicity in C57BL/6 mouse assessed as body weight gain at 20 mg/kg, ip administered on day 0, 7, 14 and 29; format: organism-based; conditions: in vivo, 96 h, time 4 day; method in brief: as §4

SMILES	GI50 (EKVX [1])	LC50 (EKVX [1])	IC50 (NCI-H1975)	IC50 (A549 [2])	growth at 10 µM (NCI-H23 [3])	growth at 10 µM (NCI-H322M [4])	GI50 (NCI-H23 [5])	LC50 (NCI-H23 [5])	GI50 (HOP-92 [6])	LC50 (concentration giving 50% net cell kill) (HOP-92 [6])	growth at 10 µM (A549 [7])	GI50 (NCI-H522 [8])	CC50 (NCI-H522 [8])	growth at 10 µM (NCI-H226 [9])	IC50 (HCC827)	growth at 10 µM (HOP-62 [11])	growth at 10 µM (EKVX [12])	growth at 10 µM (HOP-92 [15])	IC50 (NCI-H460 [18])	growth at 10 µM (NCI-H460 [19])	further results
c1ccc2cc(Cn3cc[n+](CCCCCCCCCCCCn4cc[n+](Cc5ccc6ccccc6c5)c4)c3)ccc2c1	0.893 µM	20.8 µM	< 1 µM	< 1 µM	-80.3%	-18.4%	0.722 µM	11.2 µM	0.5 µM	7.29 µM	-74.2%	0.47 µM	9.89 µM	-42.1%	4 µM	-58%	-62.6%	-68.2%	< 1 µM		GI50 (NCI-H460 [10]): 0.814 µM; LC50 (concentration giving 50% net cell kill) (NCI-H460 [10]): 14.6 µM; TGI (NCI-H460 [10]): 2.96 µM; GI50 (NCI-H322M [13]): 0.859 µM; LC50 (concentration giving 50% net cell kill) (NCI-H322M [13]): 10.4 µM; TGI (NCI-H322M [13]): 3.9 µM; GI50 (A549 [14]): 0.744 µM; CC50 (A549 [14]): 14.2 µM; GI50 (NCI-H226 [16]): 0.984 µM; LC50 (NCI-H226 [16]): > 25 µM; TGI (NCI-H226 [16]): 5.52 µM; GI50 (HOP-62 [17]): 0.815 µM; LC50 (concentration giving 50% net cell kill) (HOP-62 [17]): 12.2 µM
c1ccc2cc(Cn3cc[n+](CCCCn4cc[n+](Cc5ccc6ccccc6c5)c4)c3)ccc2c1			11 µM	4 µM	44%	90%					49.3%			82%	13 µM	54.8%	58.1%	68.4%	4 µM	38.2%	growth at 10 µM (NCI-H522 [20]): 43.4%
c1ccc2cc(Cn3cc[n+](CCCCCCCn4cc[n+](Cc5ccc6ccccc6c5)c4)c3)ccc2c1			3 µM	2 µM	14.4%	58.6%					26.7%			59.5%	10 µM	32.6%	27.9%		3 µM	14.6%	growth at 10 µM (NCI-H522 [20]): 5.87%
[Br-].[Br-].c1ccc2cc(Cn3cc[n+](CCCCCCCCCCn4cc[n+](Cc5ccc6ccccc6c5)c4)c3)ccc2c1	0.442 µM	58.4 µM	2 µM	< 1 µM	5.67%	34.5%	0.445 µM	39.9 µM	0.396 µM	15.2 µM	18.6%	0.436 µM	5.95 µM	39.5%	7 µM	-4.86%	13.7%	-23.6%	< 1 µM	11%	Activity [21]: 4%; body weight loss at 96 h [22]: 10%; GI50 (NCI-H460 [10]): 0.376 µM; LC50 (concentration giving 50% net cell kill) (NCI-H460 [10]): 45.9 µM; TGI (NCI-H460 [10]): 10.1 µM; GI50 (NCI-H322M [13]): 3.55 µM; LC50 (concentration giving 50% net cell kill) (NCI-H322M [13]): 48.1 µM; TGI (NCI-H322M [13]): 18.4 µM; Activity [23]: Toxic; CC50 (A549 [14]): 50.3 µM; GI50 (NCI-H226 [16]): 0.918 µM; LC50 (NCI-H226 [16]): > 100 µM; TGI (NCI-H226 [16]): 13.6 µM; GI50 (HOP-62 [17]): 1.09 µM; LC50 (concentration giving 50% net cell kill) (HOP-62 [17]): 44.5 µM; Activity [24]: Toxic
c1ccc2cc(Cn3cc[n+](Cc4ccc5ccccc5c4)c3)ccc2c1			6 µM												9 µM				4 µM		
